From ChEMBL document CHEMBL5104210, “Discovery of antipsychotic loxapine derivatives against intracellular multidrug-resistant bacteria” (RSC Med Chem, 2022)
The source made the active and inactive calls. The calls are words filed in the database; no cut-off is given here.

Experiments:
Salmonella typhimurium [1] = assay: Antibacterial activity against intracellular multidrug-resistant Salmonella typhimurium ATCC14028 infected in mouse RAW264.7 cells assessed as reduction in intracellular bacterial survival level by RFP staining based high-content image analysis; assay type: functional, organism-based, Salmonella enterica subsp. enterica serovar Typhimurium; conditions: Salmonella enterica, ATCC14028, RAW264.7
Method in brief: (§1)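 RAW264.7 cells were seeded for 20 h, then infected for 1 h at MOI 50 with RFP-expressing bacteria (2 h subculture, OD600 0.6 ≈ 1×10^8 CFU/mL). Gentamicin 100 mg/L was given for 1 h, then compound plus 20 mg/L gentamicin for 24 h. Cells were stained with CellTracker Green, fixed, and stained with DAPI. Whole-well high-content imaging gave intracellular RFP intensity for EC50 and DAPI nuclei counts for CC50.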

[2] = Cytotoxicity against mouse RAW264.7 cells assessed as reduction in number of cells by DAPI staining based high-content image analysis; assay type: toxicity, cell-based
Method in brief: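 RAW264.7 seeded 20 h, infected 1 h with RFP-expressing S. Typhimurium (MOI 50), 100 mg/L gentamicin 1 h, then compound with 20 mg/L gentamicin 24 h. Cells stained with CellTracker Green, fixed in 3.7% formaldehyde, DAPI 0.2 mg/L. Whole-well high-content imaging at 10×; viable cells counted as DAPI-stained nuclei; CC50 calculated.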

[3] = Selectivity ratio of CC50 for cytotoxicity against mouse RAW264.7 cells to EC50 for antibacterial activity against intracellular multidrug-resistant Salmonella typhimurium ATCC14028 infected in mouse RAW264.7 cells; assay type: toxicity, cell-based; conditions: read-out: Ratio CC50/EC50; method in brief: as §1
[4] = molecular target: D(2) dopamine receptor (Homo sapiens) (UniProt P14416); assay: Inhibition of isotope-labelled spiperone binding to recombinant dopamine D2 receptor (unknown origin)
Method in brief: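 Human recombinant D2L receptor expressed in CHO cells (20 μg) incubated with increasing compound concentrations and 0.16 nM [3H]spiperone in Tris-HCl pH 7.4, 120 min at 25°C. Bound radioligand measured by filtration, washing and counting. Nonspecific binding defined with 10 μM haloperidol. Run as a contract service.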

Salmonella typhimurium [5] = assay: Antibacterial activity against intracellular multidrug-resistant Salmonella typhimurium ATCC14028 infected in mouse RAW264.7 cells assessed as reduction in number of intracellular bacteria incubated for 24 hrs in presence of gentamycin by CFU assay; assay type: functional, organism-based, Salmonella enterica subsp. enterica serovar Typhimurium; conditions: Salmonella enterica, ATCC14028, RAW264.7, 24 h
Method in brief: (§2)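 Bacteria were subcultured 1:100 from overnight LB cultures for 2 h at 37°C and resuspended in PBS to OD600 0.6. Host cells in 6-well plates were infected at MOI 25 for 1 h, treated with 100 mg/L gentamicin for 1 h, then given compound plus 20 mg/L gentamicin for 24 h. Cells were lysed in 0.1% Triton X-100, and lysates were serially diluted and plated on LB agar (37°C, 18 h) for CFU counts.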

[6] = Cytotoxicity against mouse RAW264.7 cells assessed as reduction in cell viability measured after 24 hrs by MTT assay; assay type: toxicity, cell-based
Method in brief: (§3)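 Cells were seeded and grown 20 h, then given test compound for 24 h. Media were DMEM + 10% heat-inactivated FBS (RAW264.7, J774.1, INT-407), RPMI 1640 + 10% FBS (THP-1) and McCoy's 5A + 10% FBS (HT-29, HCT-116), at 37°C and 5% CO2. MTT was added at 0.5 g/L for 1 h, formazan dissolved in DMSO, and A570 read. CC50 was calculated by curve fitting.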

Salmonella typhimurium [7] = assay: Antibacterial activity against intracellular multidrug-resistant Salmonella typhimurium ATCC14028 infected in mouse J774.1 cells assessed as reduction in viability of intracellular bacteria incubated for 24 hrs in presence of gentamicin by CFU assay; assay type: functional, organism-based, Salmonella enterica subsp. enterica serovar Typhimurium; conditions: Salmonella enterica, ATCC14028, J774.1, 24 h; method in brief: as §2
[8] = Cytotoxicity against mouse J774.1 cells assessed as reduction in cell viability in presence of gentamicin and measured after 24 hrs by MTT assay; assay type: toxicity, cell-based; method in brief: as §3
Salmonella typhimurium [9] = assay: Antibacterial activity against intracellular multidrug-resistant Salmonella typhimurium ATCC14028 infected in human HT-29 cells assessed as reduction in viability of intracellular bacteria incubated for 24 hrs in presence of gentamicin by CFU assay; assay type: functional, organism-based, Salmonella enterica subsp. enterica serovar Typhimurium; conditions: Salmonella enterica, ATCC14028, HT-29, 24 h; method in brief: as §2
[10] = Cytotoxicity against human HT-29 cells assessed as reduction in cell viability in presence of gentamicin and measured after 24 hrs by MTT assay; assay type: toxicity, cell-based; method in brief: as §3
Salmonella typhimurium [11] = assay: Antibacterial activity against intracellular multidrug-resistant Salmonella typhimurium ATCC14028 infected in human HCT-116 cells assessed as reduction in viability of intracellular bacteria incubated for 24 hrs in presence of gentamicin by CFU assay; assay type: functional, organism-based, Salmonella enterica subsp. enterica serovar Typhimurium; conditions: Salmonella enterica, ATCC14028, HCT-116, 24 h; method in brief: as §2
[12] = Cytotoxicity against human HCT-116 cells assessed as reduction in cell viability in presence of gentamicin and measured after 24 hrs by MTT assay; assay type: toxicity, cell-based; method in brief: as §3
Salmonella typhimurium [13] = assay: Antibacterial activity against intracellular multidrug-resistant Salmonella typhimurium ATCC14028 infected in human Intestine 407 cells assessed as reduction in viability of intracellular bacteria incubated for 24 hrs in presence of gentamicin by CFU assay; assay type: functional, organism-based, Salmonella enterica subsp. enterica serovar Typhimurium; conditions: Salmonella enterica, ATCC14028, Intestine 407, 24 h; method in brief: as §2
[14] = Cytotoxicity against human Intestine 407 cells assessed as reduction in cell viability in presence of gentamicin and measured after 24 hrs by MTT assay; assay type: toxicity, cell-based; method in brief: as §3
Salmonella typhimurium [15] = assay: Antibacterial activity against intracellular multidrug-resistant Salmonella typhimurium ATCC14028 infected in human monocytic THP-1 cells assessed as reduction in viability of intracellular bacteria incubated for 24 hrs in presence of gentamicin by CFU assay; assay type: functional, organism-based, Salmonella enterica subsp. enterica serovar Typhimurium; conditions: Salmonella enterica, ATCC14028, THP-1, 24 h; method in brief: as §2
[16] = Cytotoxicity against human monocytic THP-1 cells assessed as reduction in cell viability in presence of gentamicin and measured after 24 hrs by MTT assay; assay type: toxicity, cell-based; method in brief: as §3
Salmonella typhimurium [17] = assay: Antibacterial activity against intracellular multidrug-resistant Salmonella typhimurium ATCC14028 infected in PMA induced human macrophagic THP-1 cells assessed as reduction in viability of intracellular bacteria incubated for 24 hrs in presence of gentamicin by CFU assay; assay type: functional, organism-based, Salmonella enterica subsp. enterica serovar Typhimurium; conditions: Salmonella enterica, ATCC14028, THP-1, 24 h; method in brief: as §2
[18] = Cytotoxicity against PMA induced human macrophagic THP-1 cells assessed as reduction in cell viability in presence of gentamicin and measured after 24 hrs by MTT assay; assay type: toxicity, cell-based; conditions: PMA induced macrophagic THP-1 cells; method in brief: as §3
Salmonella typhimurium [19] = assay: Antibacterial activity against intracellular multidrug-resistant clinical isolate Salmonella typhimurium CGC18 infected in mouse RAW264.7 cells assessed as reduction in number of intracellular bacteria incubated for 24 hrs in presence of gentamycin by CFU assay; assay type: functional, organism-based, Salmonella enterica subsp. enterica serovar Typhimurium; conditions: Salmonella enterica, CGC18, RAW264.7, 24 h; method in brief: as §2
Salmonella typhimurium [20] = assay: Antibacterial activity against intracellular ciprofloxacin-resistant Salmonella typhimurium NL10 infected in mouse RAW264.7 cells assessed as reduction in number of intracellular bacteria incubated for 24 hrs in presence of gentamycin by CFU assay; assay type: functional, organism-based, Salmonella enterica subsp. enterica serovar Typhimurium; conditions: Salmonella enterica, NL10, RAW264.7, 24 h; method in brief: as §2
Salmonella typhi = assay: Antibacterial activity against Salmonella typhi infected in mouse RAW264.7 cells assessed as reduction in number of viable intracellular bacteria incubated for 24 hrs by CFU assay; assay type: functional, organism-based, Salmonella enterica subsp. enterica serovar Typhi; conditions: Salmonella enterica, RAW264.7, 24 h; method in brief: as §2
Yersinia enterocolitica = assay: Antibacterial activity against Yersinia enterocolitica infected in mouse RAW264.7 cells assessed as reduction in number of viable intracellular bacteria incubated for 24 hrs by CFU assay; assay type: functional, organism-based; conditions: RAW264.7, 24 h
Method in brief: (§4)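 RAW264.7 macrophages in DMEM + 10% heat-inactivated FBS infected 1 h at MOI 25 with bacteria (overnight LB culture diluted 1:100, grown 2 h at 37°C, resuspended in PBS to OD600 0.6). Washed, 100 mg/L gentamicin 1 h, then compound plus 20 mg/L gentamicin for 24 h. Lysed in 0.1% Triton X-100/PBS 10 min at 37°C, lysates serially diluted onto LB agar, colonies counted after 18 h at 37°C.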

Listeria monocytogenes = assay: Antibacterial activity against Listeria monocytogenes infected in mouse RAW264.7 cells assessed as reduction in number of viable intracellular bacteria incubated for 24 hrs by CFU assay; assay type: functional, organism-based; conditions: RAW264.7, 24 h; method in brief: as §4
Staphylococcus aureus = assay: Antibacterial activity against methicillin-resistant Staphylococcus aureus USA 300 infected in mouse RAW264.7 cells assessed as reduction in number of viable intracellular bacteria incubated for 24 hrs by CFU assay; assay type: functional, organism-based; conditions: USA 300, RAW264.7, 24 h; method in brief: as §2

D(2) dopamine receptor (Homo sapiens), sequence (P14416 whole entry): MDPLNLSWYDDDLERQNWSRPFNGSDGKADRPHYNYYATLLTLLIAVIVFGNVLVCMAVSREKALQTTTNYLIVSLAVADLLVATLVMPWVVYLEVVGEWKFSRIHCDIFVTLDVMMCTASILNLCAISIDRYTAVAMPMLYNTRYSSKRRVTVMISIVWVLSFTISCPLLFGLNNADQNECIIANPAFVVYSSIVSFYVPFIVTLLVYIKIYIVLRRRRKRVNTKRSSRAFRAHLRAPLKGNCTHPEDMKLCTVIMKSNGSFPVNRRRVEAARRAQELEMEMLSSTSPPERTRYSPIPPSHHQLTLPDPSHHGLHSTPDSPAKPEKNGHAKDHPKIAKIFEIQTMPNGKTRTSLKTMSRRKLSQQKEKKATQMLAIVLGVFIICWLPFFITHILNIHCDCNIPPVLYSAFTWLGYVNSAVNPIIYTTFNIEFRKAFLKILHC

Row | Structure (SMILES) | EC50 (Salmonella typhimurium [1]) [µM] | CC50 [2] [µM] | selectivity ratio [3] | also measured
1 | CCCNC1=Nc2ccccc2Oc2ccc(Cl)cc21 | 56 | 112 | 2 | 
2 | CCCCCNC1=Nc2ccccc2Oc2ccc(Cl)cc21 | 54.1 | 72.7 | 1.3 | 
3 | O=C(O)c1cn(C2CC2)c2cc(N3CCNCC3)c(F)cc2c1=O [CIPROFLOXACIN] | 0.15 |  |  | 
4 | Clc1ccc2c(c1)C(NCc1ccccc1)=Nc1ccccc1O2 | 19.7 | 60.8 | 3.1 | 
5 | Clc1ccc2c(c1)C(NCCc1ccncc1)=Nc1ccccc1O2 | 18.5 | 51.1 | 2.8 | 
6 | Oc1ccc(CCNC2=Nc3ccccc3Oc3ccc(Cl)cc32)cc1 | 33.5 | 52.1 | 1.6 | 
7 | CN1CCCC1CCNC1=Nc2ccccc2Oc2ccc(Cl)cc21 (stereo not drawn) | 1.22 | 23 | 18.9 | 
8 | Clc1ccc2c(c1)C(N1CCNCC1)=Nc1ccccc1O2 [AMOXAPINE] | 7.25 | 107 | 14.8 | inhibition [4]: Active
9 | Clc1ccc2c(c1)C(NCCc1ccc(Cl)c(Cl)c1)=Nc1ccccc1O2 | 31.1 | 82.7 | 2.7 | 
10 | O=C(CNC1=Nc2ccccc2Oc2ccc(Cl)cc21)N1CCCC1 | > 90 | > 90 |  | 
11 | Clc1ccc2c(c1)C(NCCN1CCCC1)=Nc1ccccc1O2 | 4.89 | 26.6 | 5.4 | 
12 | Clc1ccc2c(c1)C(NCCc1cccnc1)=Nc1ccccc1O2 | 38.2 | 74 | 1.9 | 
13 | Clc1ccc2c(c1)C(NCCCN1CCCCC1)=Nc1ccccc1O2 | 1.12 | 19.6 | 17.5 | 
14 | Clc1ccc2c(c1)C(NCCN1CCNCC1)=Nc1ccccc1O2 | 0.39 | 23.4 | 60 | EC50 (Salmonella typhimurium [5]): 0.24 µM; CC50 at 24 h [6]: 20.7 µM; EC50 (Salmonella typhimurium [7]): 0.22 µM; CC50 at 24 h [8]: 15.4 µM; EC50 (Salmonella typhimurium [9]): 4.05 µM; CC50 at 24 h [10]: 32.5 µM; EC50 (Salmonella typhimurium [11]): 2.47 µM; CC50 at 24 h [12]: 41 µM; EC50 (Salmonella typhimurium [13]): 3 µM; CC50 at 24 h [14]: 40.5 µM; EC50 (Salmonella typhimurium [15]): 1.78 µM; CC50 at 24 h [16]: 28.4 µM; EC50 (Salmonella typhimurium [17]): 0.22 µM; CC50 at 24 h [18]: 30.3 µM; EC50 (Salmonella typhimurium [19]): 0.63 µM; EC50 (Salmonella typhimurium [20]): 0.64 µM; EC50 (Salmonella typhi): 0.28 µM; EC50 (Yersinia enterocolitica): 0.83 µM; EC50 (Listeria monocytogenes): 1.51 µM; EC50 (Staphylococcus aureus): 1.73 µM
15 | Clc1ccc2c(c1)C(NCC1CC1)=Nc1ccccc1O2 | 44 | 80.3 | 1.8 | 
16 | NCC(=O)Nc1ccc(-n2nc(C(F)(F)F)cc2-c2ccc3c(ccc4ccccc43)c2)cc1 [AR-12] |  | 7.7 |  | 
17 | Clc1ccc2c(c1)C(NCCc1ccccc1)=Nc1ccccc1O2 | 21.2 | 56.3 | 2.7 | 
18 | Clc1ccc2c(c1)C(NCCCN1CCCC1)=Nc1ccccc1O2 | 1.12 | 16.3 | 14.6 | 
19 | O=C1CCCN1CCCNC1=Nc2ccccc2Oc2ccc(Cl)cc21 | > 90 | > 90 |  | 
20 | CC(C)CCNC1=Nc2ccccc2Oc2ccc(Cl)cc21 | 55.1 | 70.1 | 1.3 | 
21 | Fc1ccc(CCNC2=Nc3ccccc3Oc3ccc(Cl)cc32)cc1 | 45.2 | > 90 | > 2 | 
22 | Clc1ccc(CCNC2=Nc3ccccc3Oc3ccc(Cl)cc32)cc1 | 53.5 | > 90 | > 1.7 | 
23 | CN(C)CCNC1=Nc2ccccc2Oc2ccc(Cl)cc21 | 3.65 | 34.6 | 9.5 | 
24 | Clc1ccc2c(c1)C(NCCN1CCCCC1)=Nc1ccccc1O2 | 4.34 | 22.2 | 5.1 | 
25 | Clc1ccc2c(c1)C(NCCN1CCOCC1)=Nc1ccccc1O2 | 32 | 84.7 | 2.6 | 
26 | CCC(CC)NC1=Nc2ccccc2Oc2ccc(Cl)cc21 | 28.5 | 72.8 | 2.6 | 
